{
  "source": "the RNAGym collection of RNA variant scans (doi:10.1126/science.aae0568)",
  "parents": {"B1": {"name": "tRNA (parent)", "chain": "GUUCCGUUGGCGUAAUGGUAACGCGUCUCCCUCCUAAGGAGAAGACUGCGGGUUCGAGUCCCGUACGGAACG"}},
  "note": "Fewer inactive variants are shown than the library holds.",
  "data": [
    {"variants_of": "B1", "assay": "yeast fitness relative to wild type (ratio to wild type); higher = fitter; tRNA-Arg(CCU), competitive growth, 37 C, YPD", "summary_of_the_method": "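Genotype frequency changes were the basis for Darwinian fitness relative to wild type. The frequencies came from 100-nucleotide paired-end sequencing of gene amplicons from the start population and each end population of pooled yeast strains with tRNA-Arg(CCU) gene variants at the native locus. Competition ran in YPD at 37°C for 24 hours in six replicates, genotypes needed ≥ 100 starting reads, and estimates < 0.5 were set to 0.5.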", "values": [
      {"variant": "GUUCCGUUCGCGUAAUGGCAACGUGUAUCCCUCCUAAGGAGAAGACUGCGGGUUCGAGUCCCGUACGGAACG", "note": "[G9C U19C C24U C27A]", "yeast fitness": "≤ 0.5"},
      {"variant": "GUUCCGUUCGCGUAAUGGCAACGUGUAUCCCUCCUAAGGAGAAGACUGCGGGUUCGAGUCCCGUACGAAACG", "note": "[G9C U19C C24U C27A G68A]", "yeast fitness": "≤ 0.5"},
      {"variant": "GUUCCGUUCGCGUAAUGGCAACGCGUCUUCCUCCUUAGGAGAAGACUGCGGGUUCGAGUCCCGUACAGAACG", "note": "[G9C U19C C29U A36U G67A]", "yeast fitness": "≤ 0.5"},
      {"variant": "GUUCCGUUCGCGUAAUGGCAACGCGUCUCCAUCCUAAGGAGAAGACUGCGGGUUUGAGUCCCGUACGGCACG", "note": "[G9C U19C C31A C55U A69C]", "yeast fitness": 0.547},
      {"variant": "GUUCCGUUCGCGUAAUGGCAACGCGUCUCCAUCCUAAGGAGAAGACUGCGGGUUCGACUCCCGUACGGAUCG", "note": "[G9C U19C C31A G58C A70U]", "yeast fitness": "≤ 0.5"},
      {"variant": "GUUCCGUUCGCGUAAUGGCAACGCGUCUCCGUCCUAAGGAGAAGACUGCGGGUUCGAGUCCCGUACGGAACG", "note": "[G9C U19C C31G]", "yeast fitness": 0.605},
      {"variant": "GUUCCGUUCGCGUAAUGGCAACCCGUCUCCCUCCUAAGGAGAAGACUGCGGGUUCGAGACCCGUACGCAACG", "note": "[G9C U19C G23C U59A G68C]", "yeast fitness": 0.548},
      {"variant": "GUUCCGUUCGCGUAAUGGCAACGCGUCUCCCUCCUAAGGAGAAGACUACGGGUUCGAGUCCCGUACGGAACG", "note": "[G9C U19C G48A]", "yeast fitness": 0.901},
      {"variant": "GUUCCGUUCGCGUAAUGGCAACGCGUCUCCCUCCUAAGGAGAAGACUACGGGUUCGAGUCCCGUAUGGAACG", "note": "[G9C U19C G48A C66U]", "yeast fitness": 0.657},
      {"variant": "GUUCCGUUCGCGUAAUGGUAACGCGACUCCCUCCUAAGGAGAAGACUGCGGGUUCGAGUCCCGUACGGAACG", "note": "[G9C U26A]", "yeast fitness": 0.613},
      {"variant": "GUUCCGUUCGCGUAAUGGUAACGCGACUCCCUCCUAAGGAGAAGACUCCGGGUUCGAGUCCCGUACGGAACG", "note": "[G9C U26A G48C]", "yeast fitness": "≤ 0.5"},
      {"variant": "GUUCCGUUCGCGUAAUGGUAACGCGACUCCCUCCUAAGGAGAAGACCAUGGGUUCAAGUCCCGUACCGGACG", "note": "[G9C U26A U47C G48A C49U G56A G67C A69G]", "yeast fitness": "≤ 0.5"},
      {"variant": "GUUCCGUUCGCGUAAUGGUAACGCGCCUCCCUCGUAGGGAGAAGACUGCGGGUUCGAGUCCCGUACGGAACG", "note": "[G9C U26C C34G A37G]", "yeast fitness": 0.591},
      {"variant": "GUUCCGUUCGCGUAAUGGUAACGCGCCUCCCUCGUAGGGAGAAGACUGCGGGUUCGAGUGCCGUCCGGAACG", "note": "[G9C U26C C34G A37G C60G A65C]", "yeast fitness": "≤ 0.5"},
      {"variant": "GUUCCGUUCGCGUAAUGGUAACGCGGCUCCCACCUAAGGAGAAGACUGCGGGUUCGUGUCCCGUACGGAACG", "note": "[G9C U26G U32A A57U]", "yeast fitness": 0.633},
      {"variant": "GUUCCGUUCGCGUAAUGGUAACGCGUCACCCUCCUAAGGAGAAGCCUCCGGGUUCGAGUCCGGUACGGAACG", "note": "[G9C U28A A45C G48C C62G]", "yeast fitness": 0.545},
      {"variant": "GUUCCGUUCGCGUAAUGGUAACGCGUCAACCUCCGAAGGAGAAGACUGCGGGUUCGAGUCCCGUACGGAACG", "note": "[G9C U28A C29A U35G]", "yeast fitness": "≤ 0.5"},
      {"variant": "GUUCCGUUCGCGUAAUGGUAACGCGUCACCCUCCUAAGGAGAAGAUUGCGGGUUCGAGUCCCGUACGGAUCG", "note": "[G9C U28A C46U A70U]", "yeast fitness": 0.615},
      {"variant": "GUUCCGUUCGCGUAAUGGUAACGCGUCCCCCUCCUAAGGAGAAGACUGCGGGUUCGAGUCCCGUACGGAACG", "note": "[G9C U28C]", "yeast fitness": 0.675},
      {"variant": "GUUCCGUUCGCGUAAUGGUAACGCGUCCCCCUCCUACGGAGAAGAGUGCGGGUUCGAGUCCCGUACGGAACG", "note": "[G9C U28C A37C C46G]", "yeast fitness": 0.768},
      {"variant": "GUUCCGUUCGCGUAAUGGUAACGCGUCCCCCUCCUAAGGAGUAGACCGCGGGUUCGAGUCCCGUACGGAACG", "note": "[G9C U28C A42U U47C]", "yeast fitness": 0.54},
      {"variant": "GUUCCGUUCGCGUAAUGGUAACGCGUCCCCUUCCUAAGGAGAAGACUGCGGGUUCGAGUCCCGUACGGAACG", "note": "[G9C U28C C31U]", "yeast fitness": "≤ 0.5"},
      {"variant": "GUUCCGUUCGCGUAAUGGUAACGCGUCCCCCUCCUAAGGAGAACACUGCGAGUUCGAGUCCCGUACGGAACG", "note": "[G9C U28C G44C G51A]", "yeast fitness": "≤ 0.5"},
      {"variant": "GUUCCGUUCGCGUAAUGGUAACGCGUCGUCCUCCUAAGGAGAAGACUGUGGGUAUGAGUCCCGUACGGACCG", "note": "[G9C U28G C29U C49U U54A C55U A70C]", "yeast fitness": "≤ 0.5"},
      {"variant": "GUUCCGUUCGCGUAAUGGUAACGCGUCGCCCUCCUAAGGAGAAGACUGCGGGUUGGAGUCCCGUACGGUACG", "note": "[G9C U28G C55G A69U]", "yeast fitness": "≤ 0.5"},
      {"variant": "GUUCCGUUCGCGUAAUGGUAACGCGUCUCCCACCUAAGGAGAAGACUGCGGGUUCGAGUCCCGUACGGAACG", "note": "[G9C U32A]", "yeast fitness": 0.648},
      {"variant": "GUUCCGUUCGCGUAAUGGUAACGCGUCUCCCACCUAAGGAGAAGACUGCGGGUUUGUGUCCAGUACGGAACG", "note": "[G9C U32A C55U A57U C62A]", "yeast fitness": "≤ 0.5"},
      {"variant": "GUUCCGUUCGCGUAAUGGUAACGCGUCUCCCACCUAAGGAGAAGACUGCGGGUUCCAGUCCCGUACGGAACG", "note": "[G9C U32A G56C]", "yeast fitness": "≤ 0.5"},
      {"variant": "GUUCCGUUCGCGUAAUGGUAACGCGUCUCCCACCUAAGGAGAAGACUGCGGGUUCGACUCCCGUACGGAACG", "note": "[G9C U32A G58C]", "yeast fitness": 0.583},
      {"variant": "GUUCCGUUCGCGUAAUGGUAACGCGUCUCCCCCCUGAGGAGAAGACUGCGGGUUCGAGUCCCGUACGGAACG", "note": "[G9C U32C A36G]", "yeast fitness": "≤ 0.5"},
      {"variant": "GUUCCGUUCGCGUAAUGGUAACGCGUCUCCCCCCUGAGGAGAAGACUGCGGGUUCGAGUCCCGUACGGAUCG", "note": "[G9C U32C A36G A70U]", "yeast fitness": "≤ 0.5"},
      {"variant": "GUUCCGUUCGCGUAAUGGUAACGCGUCUCCCCCCUAAGGAGAAGACUGCGGGCUCGAGUCCCGUACGGAACG", "note": "[G9C U32C U53C]", "yeast fitness": "≤ 0.5"},
      {"variant": "GUUCCGUUCGCGUAAUGGUAACGCGUCUCCCGCCUAAGGAGAAGACUGCGGGUUCGAGUCCCGUACGGACCG", "note": "[G9C U32G A70C]", "yeast fitness": "≤ 0.5"},
      {"variant": "GUUCCGUUCGCGUAAUGGUAACGCGUCUCCCUCCAAAGGAGAAGCCGGCGGGUUCGAGUCCGGUCCGGAACG", "note": "[G9C U35A A45C U47G C62G A65C]", "yeast fitness": "≤ 0.5"},
      {"variant": "GUUCCGUUCGCGUAAUGGUAACGCGUCUCCCUCCGAAGGAAAAGACUGCGGGUUCAAGUCCCGUACGGACCG", "note": "[G9C U35G G41A G56A A70C]", "yeast fitness": "≤ 0.5"},
      {"variant": "GUUCCGUUCGCGUAAUGGUAACGCGUCUCCCUCCUAAGGAGAAGACCGCGGGUUCGAGUCCCGUACGGAACG", "note": "[G9C U47C]", "yeast fitness": 0.632},
      {"variant": "GUUCCGUUCGCGUAAUGGUAACGCGUCUCCCUCCUAAGGAGAAGACGGCGGGUUCGAGUCCCGUACGGAACG", "note": "[G9C U47G]", "yeast fitness": 0.595},
      {"variant": "GUUCCGUUCGCGUAAUGGUAACGCGUCUCCCUCCUAAGGAGAAGACUGCGGGUACGAGUCCCGUACGGAACG", "note": "[G9C U54A]", "yeast fitness": 0.658}
    ]}
  ]
}
